What is called IC50 is the concentration that gives 50% inhibition.

Data set [1] deals with T1, Histone deacetylase 8 (Homo sapiens, UniProt Q9BY41).
T1 sequence (Q9BY41 whole entry): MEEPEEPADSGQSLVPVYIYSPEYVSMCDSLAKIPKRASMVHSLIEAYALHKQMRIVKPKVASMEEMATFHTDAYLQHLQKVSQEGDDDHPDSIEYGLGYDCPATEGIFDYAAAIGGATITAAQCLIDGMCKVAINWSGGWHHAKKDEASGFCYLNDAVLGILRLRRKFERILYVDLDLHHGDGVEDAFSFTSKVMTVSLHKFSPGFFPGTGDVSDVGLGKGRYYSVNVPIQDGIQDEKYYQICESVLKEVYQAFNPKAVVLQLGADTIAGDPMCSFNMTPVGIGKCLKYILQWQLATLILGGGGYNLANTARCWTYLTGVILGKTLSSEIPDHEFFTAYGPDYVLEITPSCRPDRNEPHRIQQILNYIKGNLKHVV
The experiment in a line: Inhibition of recombinant human HDAC8 using Fluor-de-Lys as substrate measured after 1 hr by fluorescence assay.

Data set [2] concerns HCT-116. Nature of the data set: Cytotoxicity against human HCT-116 cells assessed as reduction in cell viability measured after 24 hrs by MTT assay. The format is functional, cell-based. The note with it: HCT-116, 24 h. The method in brief: (§1)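 HCT-116 cells grown in DMEM with 10% FBS, 2 mM L-glutamine and antibiotics. 2.5×10^4 cells/well treated in triplicate at 50, 25, 10, 5 and 1 µM for 12, 24 or 48 h. Then MTT 0.5 mg/ml for 3 h, supernatant removed, formazan dissolved in isopropanol, absorbance read at 570 nm. IC50 derived from the concentration series.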
(Formazan colour is commonly taken as a measure of viable cells.)

Data set [3] relates to U-937. The experiment in a line: Cytotoxicity against human U-937 cells assessed as reduction in cell viability measured after 48 hrs by MTT assay. In kind it is functional, cell-based. The note with it: U-937, 48 h. The method in brief:
(§2)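 U937 cells grown in RPMI-1640 with 10% FBS, 2 mM L-glutamine and penicillin-streptomycin. 2.5×10^4 cells/well treated in triplicate at 50, 25, 10, 5 and 1 µM for 12, 24 or 48 h. MTT 0.5 mg/ml added for 3 h, plate centrifuged 5 min at 1200 rpm, crystals dissolved in isopropanol, A570 read. IC50 derived from the concentration series.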

In data set [4] the test system is HCT-116. The experiment in a line: Cytotoxicity against human HCT-116 cells assessed as cell viability measured after 48 hrs by MTT assay relative to control. In kind it is functional. The method in brief: as §1
In data set [5] the test system is U-937. The experiment in a line: Cytotoxicity against human U-937 cells assessed as reduction in cell proliferation at 50 uM measured after 48 hrs by MTT assay relative to control. The format is functional. Set-up: scale not given: the % may be the effect or the level left. The method in brief: as §2
For data set [6], the target named is T2, Protein deacetylase HDAC6 (Homo sapiens) (UniProt Q9UBN7).
T2 sequence (whole entry): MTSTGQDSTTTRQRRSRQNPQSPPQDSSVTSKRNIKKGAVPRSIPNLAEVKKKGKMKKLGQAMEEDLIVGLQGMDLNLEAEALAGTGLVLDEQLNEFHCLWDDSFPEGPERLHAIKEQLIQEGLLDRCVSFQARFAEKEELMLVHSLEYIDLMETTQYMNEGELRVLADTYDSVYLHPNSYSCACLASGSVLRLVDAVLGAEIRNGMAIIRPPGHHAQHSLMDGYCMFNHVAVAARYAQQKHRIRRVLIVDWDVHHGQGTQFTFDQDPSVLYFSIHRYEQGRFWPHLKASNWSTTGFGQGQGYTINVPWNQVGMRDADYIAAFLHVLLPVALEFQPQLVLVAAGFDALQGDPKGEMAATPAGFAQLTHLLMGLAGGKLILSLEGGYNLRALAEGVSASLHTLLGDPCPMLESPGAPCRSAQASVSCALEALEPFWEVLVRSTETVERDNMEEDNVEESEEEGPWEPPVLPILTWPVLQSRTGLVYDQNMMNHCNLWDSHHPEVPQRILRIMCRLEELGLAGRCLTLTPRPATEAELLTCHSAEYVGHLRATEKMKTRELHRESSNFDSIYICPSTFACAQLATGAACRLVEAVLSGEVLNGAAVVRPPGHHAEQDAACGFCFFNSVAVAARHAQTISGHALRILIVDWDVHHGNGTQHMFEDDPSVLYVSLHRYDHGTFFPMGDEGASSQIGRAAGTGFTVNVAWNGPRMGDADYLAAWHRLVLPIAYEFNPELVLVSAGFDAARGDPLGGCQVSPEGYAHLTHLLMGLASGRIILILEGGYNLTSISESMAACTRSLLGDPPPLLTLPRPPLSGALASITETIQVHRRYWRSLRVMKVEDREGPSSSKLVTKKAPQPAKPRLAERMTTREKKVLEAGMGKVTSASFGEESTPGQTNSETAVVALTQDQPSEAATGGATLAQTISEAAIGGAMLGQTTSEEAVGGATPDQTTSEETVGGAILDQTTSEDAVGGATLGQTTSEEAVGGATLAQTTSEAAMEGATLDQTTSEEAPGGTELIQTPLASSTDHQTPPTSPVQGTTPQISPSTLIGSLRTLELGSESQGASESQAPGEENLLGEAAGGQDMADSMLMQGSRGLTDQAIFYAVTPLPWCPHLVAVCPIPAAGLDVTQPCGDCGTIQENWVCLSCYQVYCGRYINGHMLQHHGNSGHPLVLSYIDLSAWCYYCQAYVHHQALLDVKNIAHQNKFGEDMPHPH
The experiment in a line: Inhibition of HDAC6 in human U-937 cells assessed as increase in alpha-tubulin acetylation at 10 uM measured after 12 to 24 hrs by Western blot analysis relative to control. In kind it is cell-based. The note with it: time 12-24 hrs. The method in brief: (§3)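 HCT-116 or U937 cells treated at 10 µM for 12 and 24 h. […] Western blot used 40 µg total protein or 5 µg acid-extracted histone. Blots probed for cleaved PARP, acetylated tubulin, H3K9/14ac and Hsp90(AcLys294), normalized to GAPDH or H4. Compared with control cells by one-way ANOVA and Dunnett's test.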

A short description of data set [7]: Inhibition of HDAC1/2/3/8 in human HCT-116 cells assessed as increase in H3K9/14 acetylation at 10 uM measured after 12 to 24 hrs by Western blot analysis relative to control. The format is cell-based. The settings on record: hct-116, 10 µM, time 12-24 hrs. The method in brief: as §3
Data set [8] is described as follows: Cytotoxicity against human PBMC cells assessed as reduction in cell viability at 90 uM measured after 24 to 48 hrs by GUAVA easyCyte cytometric method. The format is cell-based. The note with it: time 24-48 hrs. The method in brief:
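PBMCs seeded at 1.5 x10^6/mL in complete medium and exposed to 15, 45 or 90 µM test compound, or DMSO vehicle, for 24 h and 48 h. Percentage of viable cells determined by flow cytometry with ViaCount reagent.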

On to `CCN(CC)Cc1ccc(Cn2c(=O)c(OCc3ccc(C(=O)NO)cc3)c(-c3cccnc3)c3ccccc32)cc1`, for which the IC50 came out at 0.49 µM in data set [1], 25.7 µM in data set [2] and 45.5 µM in data set [3]. In addition, the Kapp in data set [1] (human, 1 h) came out at 0.4 µM. In addition, the Activity in data set [4] is 10%; in data set [5] it was 60%; in data set [8], “Toxic”. The results for the fold change (FC) in data set [6] and in data set [7] were more than 9 and more than 6, respectively.

(Values after ChEMBL document CHEMBL4732101, “Novel quinolone-based potent and selective HDAC6 inhibitors: Synthesis, molecular modeling studies and biological investigation” (Eur J Med Chem, 2021).)
